Only some compounds are listed: those with a hit (about 0.99% of all), similar ones and a draw of the others.
Tn6 DDE FP – disrupts Tn6 cyclic peptide binding to fibrin D-Dimer-E complex; 0.21% of 370,000 active; inhibition, % at 8.3 µM; Fibrin DD(E) TRITC-Tn6 fluorescence polarization displacement; P02675;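 active = inhibition above a per-campaign cutoff: mean of compounds within control limits plus 3 SD, cut at about 15% in these data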
Target sequence (P02675 whole entry, looked up): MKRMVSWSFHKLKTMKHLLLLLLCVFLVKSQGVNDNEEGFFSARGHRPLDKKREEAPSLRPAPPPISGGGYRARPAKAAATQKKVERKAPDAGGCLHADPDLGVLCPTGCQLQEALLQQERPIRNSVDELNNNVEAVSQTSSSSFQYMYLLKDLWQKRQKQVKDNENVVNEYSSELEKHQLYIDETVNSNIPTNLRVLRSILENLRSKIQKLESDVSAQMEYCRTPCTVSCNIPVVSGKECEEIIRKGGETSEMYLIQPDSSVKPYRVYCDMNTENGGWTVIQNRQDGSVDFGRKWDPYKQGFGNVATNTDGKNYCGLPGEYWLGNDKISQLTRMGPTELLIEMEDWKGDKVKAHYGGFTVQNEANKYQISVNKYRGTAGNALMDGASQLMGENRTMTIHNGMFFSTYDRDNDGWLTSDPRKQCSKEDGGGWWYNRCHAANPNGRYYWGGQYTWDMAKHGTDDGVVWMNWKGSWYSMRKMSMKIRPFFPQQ
ABCB1 block – inhibitors of human ABCB1 transporter, ABCG2 counter-screen; P08183; CCRF-Adr cells, JC-1 efflux, flow cytometry; inhibition, % at 6.6 µM; 0.067% of 190,000 active; AID 1326; in the data active = inhibition above about 40%;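 note: higher value means more JC-1 retained so stronger ABCB1 efflux block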
GRK2 inh – inhibitors of human GRK2 displacing RNA aptamer; P25098; bead flow cytometry, FAM-aptamer displacement from GRK2; inhibition of aptamer binding, % at 10 µM; 0.59% of 330,000 active; AID 488847;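 active = inhibition of aptamer binding above 40%, roughly 3 SD of noise, on plates passing a quality check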;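 note: median bead fluorescence of bound FAM aptamer so fluorescent compounds give negative values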
ABCG2 inh – human ABCG2 inhibition, ABCB1 as counter-screen; Q9UNQ0; AID 1325; 0.1% of 190,000 active; inhibition, % at 6.6 µM; IgMXP3 cells, JC-1 efflux, flow cytometry;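 active = inhibition above 80%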
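test system = two drug-resistant human cell lines, ABCG2 and ABCB1 | amount = 3 million cells/mL final, two lines in 1:1 ratio | reagent = JC-1 transporter substrate | doses = one concentration, 6.6 µM final | incubation = 10 min at 25 °C | signal = flow cytometric JC-1 green MFI at 530 nm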
Ins promoter up – MIN6 insulin promoter up-regulation; MIN6 insulin promoter-GFP reporter, high-content imaging; active compounds read high; AID 1625; 0.3% of 190,000 active; z-score at 5 µM;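 active = z-score above 3 at 5 µM with at least 500 cells counted in the well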
DDE Tn7 FP inh – DD(E)-Tn7 binding inhibition, primary FP screen; FP displacement of FITC-Tn7 peptide from fibrin DD(E); 0% = median of compound wells per plate; inhibition, % at 8.3 µM; 0.13% of 370,000 active; AID 720508;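 active = inhibition above the mean of compounds falling within the control limits plus 3 SD of them, cut at about 14% in these data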
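Test system: human clot-derived fibrin DD(E) complex / Quantity: 2 µM final DD(E) protein / Incubation: 10 min plus 3 h, room temperature / Measured by: fluorescence polarization / Benchmarks: high control of 10 µM Aha-Tn7 peptide / Replicates: singlicate testing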
Numbers stand for hits.

What do the screens show for `O=c1[nH]c(CN2CCN(Cc3ccc4c(c3)OCO4)CC2)nc2sc3c(c12)CCC3`?
Ins promoter up: 3.5

What do the screens show for `O=c1[nH]c(CN2CCN(S(=O)(=O)c3ccccc3C(F)(F)F)CC2)nc2sc3c(c12)CCCC3`?
Tn6 DDE FP: inactive; ABCB1 block: inactive; GRK2 inh: inactive; ABCG2 inh: inactive; Ins promoter up: inactive; DDE Tn7 FP inh: inactive

How did CCCCCn1nnnc1C1(C)CCCCC(=O)N1Cc1ccco1 (centres undefined) do in these assays?
Tn6 DDE FP: inactive; DDE Tn7 FP inh: inactive

How did CCCc1n[nH]c2c1C(=O)C(C(=O)OC)C(C)(C)C2 (centres undefined) do in these assays?
Tn6 DDE FP: inactive; ABCB1 block: inactive; GRK2 inh: inactive; ABCG2 inh: inactive; Ins promoter up: 3.6; DDE Tn7 FP inh: inactive

How did CC[n+]1ccc(/C=C/c2ccc(N(C)C)cc2)c2ccccc21 do in these assays?
Tn6 DDE FP: 39; ABCB1 block: inactive; ABCG2 inh: inactive; Ins promoter up: inconclusive; DDE Tn7 FP inh: inactive

How did CC(C)SC1=NC(C)(C)C=C(/C=C/c2ccc(Cl)cc2Cl)N1 do in these assays?
Tn6 DDE FP: inactive; ABCB1 block: inactive; GRK2 inh: inactive; ABCG2 inh: inactive; Ins promoter up: 3.6; DDE Tn7 FP inh: inactive

What do the screens show for `COC(=O)[C@]12CCCCC=C1N(CCc1ccc(OC)c(OC)c1)C(=O)[C@H](CC(=O)NCc1ccc(C)o1)C2`?
Tn6 DDE FP: inactive; DDE Tn7 FP inh: inactive

How did Cc1ccc(NC(=O)CN(C)C(=O)c2cc(-c3ccco3)nc3ccccc23)cc1 do in these assays?
Tn6 DDE FP: inactive; GRK2 inh: 83; DDE Tn7 FP inh: inactive

How did CCS(=O)(=O)N1Cc2ccccc2CC1C(=O)OCC(=O)Nc1ccc(C)cc1 (centres undefined) do in these assays?
Tn6 DDE FP: inactive; ABCB1 block: inactive; GRK2 inh: inactive; ABCG2 inh: inactive; Ins promoter up: 5; DDE Tn7 FP inh: inactive

What do the screens show for `C=CCNC(=O)N1CCC(c2nc3ccc(Cl)cc3[nH]2)CC1`?
Tn6 DDE FP: inactive; DDE Tn7 FP inh: inactive

Results for Cc1ccc(NC(=O)[C@@H]2CCCN2S(=O)(=O)c2cccc3cccnc23)c(C)c1 ?
Tn6 DDE FP: inactive; DDE Tn7 FP inh: inactive

How did C/C=C(/C)C(=O)Nc1cccc(C2=NOC3(C2)C[C@H](C(N)=O)N(C(=O)Cc2ccc([N+](=O)[O-])cc2)C3)c1 (some centres undefined) do in these assays?
Tn6 DDE FP: inactive; GRK2 inh: inactive; Ins promoter up: inactive; DDE Tn7 FP inh: inactive

Results for COc1ccc2cc3cc(C(=O)N4CC(C)CC(C)C4)oc3nc2c1 (centres undefined) ?
GRK2 inh: inactive

What do the screens show for `CN(C(=S)NC(=O)C12CC3CC(CC(C3)C1)C2)c1ccc(O)cc1`?
Tn6 DDE FP: inactive; GRK2 inh: 59; DDE Tn7 FP inh: inactive

How did Cc1ccc(C(=O)Nc2nnc(CC(=O)N/N=C/c3ccc(O)c(O)c3)s2)cc1 do in these assays?
Tn6 DDE FP: inactive; GRK2 inh: 62; DDE Tn7 FP inh: inactive

Results for O=C(O)c1[nH]c2ccccc2c1C(c1ccccc1)c1c(C(=O)O)[nH]c2ccccc12 ?
Tn6 DDE FP: inactive; GRK2 inh: 51; DDE Tn7 FP inh: inactive

What do the screens show for `COc1ccc(OCC(=O)Nc2ccc(S(=O)(=O)Nc3cc(C)nc(C)n3)cc2)cc1`?
Tn6 DDE FP: inactive; ABCB1 block: inactive; GRK2 inh: inactive; ABCG2 inh: inactive; Ins promoter up: 3.1; DDE Tn7 FP inh: inactive

How did CCCCc1c(O)nc2ccccn2c1=O do in these assays?
Tn6 DDE FP: inactive; ABCB1 block: inactive; GRK2 inh: inactive; ABCG2 inh: inactive; Ins promoter up: inactive; DDE Tn7 FP inh: inactive

How did COc1cccc(C(=O)N2CCC[C@@H]2C(=O)N2CCC[C@H]2C(=O)NCc2ccccc2)c1 do in these assays?
Tn6 DDE FP: inactive; DDE Tn7 FP inh: inactive

Results for CCN1C(=O)CC(N2CCC(C(=O)N3CCOCC3)CC2)C1=O (centres undefined) ?
Tn6 DDE FP: inactive; ABCB1 block: inactive; GRK2 inh: inactive; ABCG2 inh: inactive; Ins promoter up: inactive; DDE Tn7 FP inh: 16

What do the screens show for `COc1cccc(NC(=O)C2CCCN2C(=O)Nc2cccc3c2OCO3)c1` (centres undefined)?
Tn6 DDE FP: inactive; DDE Tn7 FP inh: inactive
